Test results: ChEMBL document CHEMBL1165969, “Synthesis and cytotoxicity of novel indirubin-5-carboxamides” (Bioorg Med Chem, 2010)
Values after ≈ are worked out from the molar mass of the structure shown.

What was measured:
[1] = Solubility in water by spectrophotometry; type: physicochemical
[2] = Antiproliferative activity against human LXFL 529L cells after 3 days by sulforhodamine B assay; type: functional, cell-based
Outline: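 Cells kept at 37 °C in humidified 5% CO2 in RPMI 1640 with 10% heat-inactivated FBS, penicillin (100 units/mL) and streptomycin, and checked for mycoplasma. Seeded, grown 24 h, then exposed to drug for 3 days in serum-containing medium. Fixed with 50% TCA solution for 1 h at 4 °C, stained with 0.4% SRB, dye eluted in 10 mM Tris pH 10.5, read at 570 nm. Growth expressed as % T/C; IC50 derived.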

solubility [1] | Structure (SMILES) | IC50 ([2]; Homo sapiens, LXFL 529L, 72 h) | IC50 ([2]; lxfl 529l)
55.5 µg/mL (≈ 145 µM) | O=C1Nc2ccc(C(=O)Nc3cccnc3)cc2/C1=C1/Nc2ccccc2C1=O | > 10 µM | –
523 µg/mL (≈ 1280 µM) | O=C1Nc2ccc(C(=O)N(CCO)CCO)cc2/C1=C1/Nc2ccccc2/C1=N\O | 5.9 µM | –
> 380 µg/mL | CN(C)CCN(C)C(=O)c1ccc2c(c1)/C(=C1/Nc3ccccc3/C1=N\OCCO[C@@H]1O[C@H](CO)[C@@H](O)[C@H](O)[C@H]1O)C(=O)N2 | > 10 µM | –
1000 µg/mL (≈ 2570 µM) | CN1CCN(C(=O)c2ccc3c(c2)/C(=C2/Nc4ccccc4C2=O)C(=O)N3)CC1 | 3.9 µM | –
41 µg/mL (≈ 134 µM) | O=C1Nc2ccc(C(=O)O)cc2/C1=C1/Nc2ccccc2C1=O | 7 µM | –
2450 µg/mL | C[N+]1(C)CCN(C(=O)c2ccc3c(c2)/C(=C2/Nc4ccccc4C2=O)C(=O)N3)CC1.[I-] | 2.5 µM | –
21 µg/mL (≈ 43.5 µM) | O=C1Nc2ccc(C(=O)N(CCO)CCO)cc2/C1=C1/Nc2ccccc2/C1=N\OCC(O)CO (configuration not stated) | 43 µM | –
> 2000 µg/mL | CN1CCN(CCNC(=O)c2ccc3c(c2)/C(=C2/Nc4ccccc4C2=O)C(=O)N3)CC1.Cl | – | 6 µM
6.8 µg/mL (≈ 17.3 µM) | O=C1Nc2ccc(C(=O)N(CCO)CCO)cc2/C1=C1/Nc2ccccc2C1=O | 4.7 µM | –
6400 µg/mL (≈ 15800 µM) | CN(C)CCN(C)C(=O)c1ccc2c(c1)/C(=C1/Nc3ccccc3/C1=N\O)C(=O)N2 | 2.2 µM | –
4.2 µg/mL (≈ 11.2 µM) | O=C1Nc2ccc(C(=O)N3CCNCC3)cc2/C1=C1/Nc2ccccc2C1=O | 3.2 µM | –
9.5 µg/mL (≈ 27.2 µM) | O=C1Nc2ccc(C(=O)NCCO)cc2/C1=C1/Nc2ccccc2C1=O | 9.2 µM | –
35.4 µg/mL (≈ 90.7 µM) | CN(C)CCN(C)C(=O)c1ccc2c(c1)/C(=C1/Nc3ccccc3C1=O)C(=O)N2 | 5.4 µM | –
179 µg/mL (≈ 491 µM) | O=C1Nc2ccc(C(=O)NCCO)cc2/C1=C1/Nc2ccccc2/C1=N\O | 4.5 µM | –
42 µg/mL (≈ 81.8 µM) | COc1ccc2c(c1)/C(=C1/Nc3ccccc3/C1=N\OCCO[C@@H]1O[C@H](CO)[C@@H](O)[C@H](O)[C@H]1O)C(=O)N2 | 0.5 µM | –
60000 µg/mL | COS(=O)(=O)[O-].C[N+]1(C)CCN(C(=O)c2ccc3c(c2)/C(=C2/Nc4ccccc4C2=O)C(=O)N3)CC1 | – | 3.5 µM
1600 µg/mL | CN(CC[N+](C)(C)C)C(=O)c1ccc2c(c1)/C(=C1/Nc3ccccc3C1=O)C(=O)N2.[I-] | 5.7 µM | –
– | O=C1Nc2ccccc2/C1=C1/Nc2ccccc2C1=O [INDIRUBIN] | 10 µM | –
53000 µg/mL | COS(=O)(=O)[O-].C[N+](C)(C)CCNC(=O)c1ccc2c(c1)/C(=C1/Nc3ccccc3C1=O)C(=O)N2 | 8.6 µM | –
1600 µg/mL (≈ 3240 µM) | CN1CCN(c2ccc(NC(=O)c3ccc4c(c3)/C(=C3/Nc5ccccc5/C3=N\O)C(=O)N4)cc2)CC1 | 4.2 µM | –
21.6 µg/mL (≈ 46 µM) | O=C1Nc2ccc(C(=O)NC[C@H](O)[C@@H](O)[C@H](O)[C@H](O)CO)cc2/C1=C1/Nc2ccccc2C1=O | > 30 µM | –
580 µg/mL (≈ 1370 µM) | CN(C)c1ccc(NC(=O)c2ccc3c(c2)/C(=C2/Nc4ccccc4C2=O)C(=O)N3)cc1 | 1.2 µM | –
13 µg/mL (≈ 34.5 µM) | CN(C)CCNC(=O)c1ccc2c(c1)/C(=C1/Nc3ccccc3C1=O)C(=O)N2 | 2.3 µM | –
700 µg/mL (≈ 1620 µM) | CN1CCN(CCNC(=O)c2ccc3c(c2)/C(=C2/Nc4ccccc4C2=O)C(=O)N3)CC1 | 7.8 µM | –
